Common to all, as to format: functional
The species named for assay [1] is Oryctolagus cuniculus. Kind of assay: Antiviral activity in primary rabbit kidney cell cultures against vesicular stomatitis virus.
The species entered for assay [2] is Homo sapiens. As to the kind of experiment: Inhibitory effect on proliferation of Human B-Lymphoblast (Raji). Conditions: read-out: ID50 (the source's name).
The subject of a further assay is FM3A. Kind of assay: Inhibitory effect on proliferation of Murine mammary Carcinoma (FM3A). Particulars: Mus musculus, read-out: ID50 (the source's name).
The species entered for assay [3] is Homo sapiens. As to the kind of experiment: Minimum cytotoxic concentration in diploid (E6SM) human cell culture. An outline of the steps: (§1)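 Uninfected confluent monolayers (rabbit kidney, HeLa, Vero or E6SM) were incubated with compound for the same time as the antiviral assay. The value is the lowest concentration (µg/mL) that causes a microscopically detectable change in normal cell morphology.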

For assay [4], the species on record is Oryctolagus cuniculus. Kind of assay: Antiviral activity in primary rabbit kidney cell cultures against Herpes Simplex virus type 1 (TK-strain VMW I837).
Assay [5] is filed under the species Oryctolagus cuniculus. As to the kind of experiment: Minimum cytotoxic concentration against herpes simplex virus in primary rabbit kidney cell cultures. The essentials:
as §1

The species named for assay [6] is Oryctolagus cuniculus. Kind of assay: Antiviral activity in primary rabbit kidney cell cultures against Herpes simplex virus type 2 Strain G.
The species named for assay [7] is Oryctolagus cuniculus. As to the kind of experiment: Antiviral activity in primary rabbit kidney cell cultures against Herpes Simplex virus type 1 (Fstrain).
For assay [8], the species on record is Oryctolagus cuniculus. Kind of assay: Antiviral activity in primary rabbit kidney cell cultures against vaccinia virus.
Assay [9] has as its system Vero. Kind of assay: Minimum cytotoxic concentration in vero cells of African green monkey kidney. Conditions: Chlorocebus sabaeus. An outline of the steps: as §1
For assay [10], the system named is Vero. Kind of assay: Minimum inhibitory concentration against vaccinia virus in vero cells of African green monkey kidney. Particulars: Chlorocebus sabaeus.
For assay [11], the species on record is Oryctolagus cuniculus. As to the kind of experiment: Antiviral activity in primary rabbit kidney cell cultures against Herpes Simplex virus type 1 (McIntyre strain).
The test system of assay [12] is HeLa. Kind of assay: Minimum inhibitory concentration against vaccinia virus in aneuploid (Hela) human cells.
Assay [13] is described as follows: Inhibitory effect on proliferation of Human T-Lymphoblast (Molt/4F) cells. Conditions: read-out: ID50 (the source's name).
Assay [14] is filed under the species Oryctolagus cuniculus. As to the kind of experiment: Antiviral activity in primary rabbit kidney cell cultures against Herpes simplex virus type 2 Strain 196.
The species entered for assay [15] is Homo sapiens. As to the kind of experiment: Minimum inhibitory concentration against vaccinia virus in diploid (E6SM) human cell culture.
For assay [16], the species on record is Oryctolagus cuniculus. As to the kind of experiment: Antiviral activity in primary rabbit kidney cell cultures against Herpes Simplex virus type 1 (KOS strain).
For assay [17], the species on record is Oryctolagus cuniculus. As to the kind of experiment: Antiviral activity in primary rabbit kidney cell cultures against Herpes simplex virus type 2 Strain Lyons.
Assay [18] has as its system HeLa. Kind of assay: Minimum cytotoxic concentration against vaccinia virus in aneuploid (Hela) human cells. An outline of the steps: as §1
The species named for assay [19] is Oryctolagus cuniculus. Kind of assay: Antiviral activity in primary rabbit kidney cell cultures against Herpes Simplex virus type 1 (TK-strain B2006).
Another assay deals with L1210. Kind of assay: Inhibitory effect on Proliferation of Murine Leukemia (L1210). Particulars: Mus musculus, read-out: ID50 (the source's name).

≈ marks a conversion by molar mass, not a printed value.

Take `Nc1ncnc2c1ncn2[C@@H]1O[C@H](COP(=O)([O-])OC[C@H]2O[C@H](n3cnc4c(N)ncnc43)[C@@H](O)[C@@H]2O)[C@@H](O)[C@@H]1O.[Na+]`: the MIC in the assay filed under Oryctolagus cuniculus [1] is greater than 400 µg/mL; in the assay listed under Oryctolagus cuniculus [4] it was 150 µg/mL; in the assay filed under Oryctolagus cuniculus [6], 70 µg/mL; in the assay filed under Oryctolagus cuniculus [7], 70 µg/mL; in the assay listed under Oryctolagus cuniculus [8], 7 µg/mL; in the assay on Vero [10], 70 µg/mL. The MIC is 70 µg/mL in the assay listed under Oryctolagus cuniculus [11]; 200 µg/mL with HeLa [12]; 100 µg/mL in the assay filed under Oryctolagus cuniculus [14]; 20 µg/mL in the assay filed under Homo sapiens [15]; 70 µg/mL in the assay listed under Oryctolagus cuniculus [16]; 20 µg/mL in the assay listed under Oryctolagus cuniculus [17]. Also, the MIC in the assay filed under Oryctolagus cuniculus [19] stood at 300 µg/mL. For the same compound, the IC50 was greater than 100 µg/mL in the assay filed under Homo sapiens [2], 86.6 µg/mL in the assay with FM3A, 43 µg/mL in [13] and greater than 100 µg/mL in the assay on L1210. The MCC was no less than 400 µg/mL in the assay listed under Homo sapiens [3], greater than 400 µg/mL in the assay listed under Oryctolagus cuniculus [5], greater than 400 µg/mL in the assay on Vero [9] and greater than 400 µg/mL in the assay on HeLa [18].
Turning to `Nc1ncnc2c1ncn2[C@@H]1O[C@H](CO)[C@@H](OP(=O)([O-])O[C@H]2[C@H](O)[C@H](n3cnc4c(N)ncnc43)O[C@@H]2CO)[C@@H]1O.[Na+]`, the MIC in the assay filed under Oryctolagus cuniculus [1] is greater than 400 µg/mL; in the assay filed under Oryctolagus cuniculus [4] it was greater than 400 µg/mL; in the assay filed under Oryctolagus cuniculus [6], greater than 400 µg/mL; in the assay listed under Oryctolagus cuniculus [7], greater than 400 µg/mL; in the assay filed under Oryctolagus cuniculus [8], 300 µg/mL; in the assay with Vero [10], greater than 400 µg/mL. In addition, the MIC in the assay listed under Oryctolagus cuniculus [11], with HeLa [12], in the assay filed under Oryctolagus cuniculus [14], in the assay filed under Homo sapiens [15], in the assay listed under Oryctolagus cuniculus [16] and in the assay filed under Oryctolagus cuniculus [17] was greater than 400 µg/mL in each case. This compound returned an MIC in the assay listed under Oryctolagus cuniculus [19] greater than 400 µg/mL. For the same compound, the IC50 (in the assay filed under Homo sapiens [2]; in the assay with FM3A; in assay [13]; in the assay with L1210) was greater than 100 µg/mL each time. Moreover, the MCC in the assay filed under Homo sapiens [3] is greater than 400 µg/mL; in the assay listed under Oryctolagus cuniculus [5], greater than 400 µg/mL; with Vero [9], no less than 400 µg/mL; in the assay with HeLa [18] it was no less than 400 µg/mL.
For `Nc1ncnc2c1ncn2C1O[C@H](CO)[C@@H](OP(=O)([O-])OC[C@H]2OC(n3cnc4c(N)ncnc43)[C@H](O)[C@H]2O)[C@@H]1O.[Na+]` (stereo partly specified), the MIC in the assay listed under Oryctolagus cuniculus [1] is greater than 40 µg/mL; in the assay listed under Oryctolagus cuniculus [4], 20 µg/mL; in the assay listed under Oryctolagus cuniculus [6] it was 7 µg/mL; in the assay filed under Oryctolagus cuniculus [7] it was 10 µg/mL; in the assay filed under Oryctolagus cuniculus [8], 2 µg/mL; in the assay on Vero [10] it was 20 µg/mL. The MIC in the assay filed under Oryctolagus cuniculus [11] was 7 µg/mL; in the assay on HeLa [12] it was 20 µg/mL; in the assay listed under Oryctolagus cuniculus [14], 20 µg/mL; in the assay listed under Homo sapiens [15] it was 10 µg/mL; in the assay filed under Oryctolagus cuniculus [16] it was 20 µg/mL; in the assay listed under Oryctolagus cuniculus [17], 2 µg/mL. Also, in the assay filed under Oryctolagus cuniculus [19], the MIC turned out to be 20 µg/mL. Besides, the IC50 in the assay filed under Homo sapiens [2] worked out at 32.3 µg/mL; in the assay on FM3A, 20.4 µg/mL; in assay [13], 23.3 µg/mL; with L1210 it was 10 µg/mL. Besides, the MCC in the assay filed under Homo sapiens [3] is no less than 400 µg/mL; in the assay filed under Oryctolagus cuniculus [5], 100 µg/mL; in the assay on Vero [9], greater than 40 µg/mL; in the assay on HeLa [18] it was 100 µg/mL.
Regarding `Nc1ncnc2c1ncn2C1O[C@H](CO)C(OP(=O)([O-])OC[C@H]2OC(n3cnc4c(N)ncnc43)[C@@H](O)[C@@H]2O)[C@@H]1O.[Na+]` (stereo partly specified), the MIC in the assay listed under Oryctolagus cuniculus [1] is greater than 100 µg/mL; in the assay listed under Oryctolagus cuniculus [4] it was 20 µg/mL; in the assay listed under Oryctolagus cuniculus [6] it was 7 µg/mL; in the assay listed under Oryctolagus cuniculus [7] it was 10 µg/mL; in the assay listed under Oryctolagus cuniculus [8], 0.2 µg/mL; with Vero [10] it was 20 µg/mL. The MIC was determined as 10 µg/mL in the assay filed under Oryctolagus cuniculus [11]; 20 µg/mL in the assay with HeLa [12]; 7 µg/mL in the assay filed under Oryctolagus cuniculus [14]; 2 µg/mL in the assay filed under Homo sapiens [15]; 20 µg/mL in the assay listed under Oryctolagus cuniculus [16]; 2 µg/mL in the assay listed under Oryctolagus cuniculus [17]. Besides, the MIC in the assay filed under Oryctolagus cuniculus [19] is 20 µg/mL. For the same compound, the IC50 in the assay filed under Homo sapiens [2] was 30 µg/mL; in the assay with FM3A it was 22.4 µg/mL; in assay [13], 13.6 µg/mL; with L1210, 22.2 µg/mL. The MCC is greater than 400 µg/mL in the assay listed under Homo sapiens [3], greater than 200 µg/mL in the assay filed under Oryctolagus cuniculus [5], greater than 400 µg/mL in the assay on Vero [9] and no less than 200 µg/mL in the assay with HeLa [18].
On to `Nc1ncnc2c1ncn2[C@@H]1O[C@H](COP(=O)(O)O)[C@@H](O)[C@@H]1O` [VIDARABINE PHOSPHATE], for which the MIC in the assay listed under Oryctolagus cuniculus [1] is greater than 400 µg/mL; in the assay filed under Oryctolagus cuniculus [4], 20 µg/mL; in the assay listed under Oryctolagus cuniculus [6], 7 µg/mL; in the assay filed under Oryctolagus cuniculus [7] it was 7 µg/mL; in the assay listed under Oryctolagus cuniculus [8], 0.2 µg/mL; in the assay with Vero [10], 20 µg/mL. Also, the MIC in the assay listed under Oryctolagus cuniculus [11] amounted to 10 µg/mL; against HeLa [12], 20 µg/mL; in the assay listed under Oryctolagus cuniculus [14], 20 µg/mL; in the assay filed under Homo sapiens [15], 7 µg/mL; in the assay filed under Oryctolagus cuniculus [16], 20 µg/mL; in the assay listed under Oryctolagus cuniculus [17], 2 µg/mL. This compound had an MIC in the assay filed under Oryctolagus cuniculus [19] of 20 µg/mL. In addition, the IC50 in the assay listed under Homo sapiens [2] was determined as 32.6 µg/mL; with FM3A it was 23.9 µg/mL; in assay [13], 18.5 µg/mL; in the assay on L1210 it was 24.2 µg/mL. For the same compound, the MCC was no less than 400 µg/mL in the assay listed under Homo sapiens [3], greater than 100 µg/mL in the assay listed under Oryctolagus cuniculus [5], no less than 200 µg/mL in the assay with Vero [9] and no less than 400 µg/mL in the assay on HeLa [18].
As for `Nc1ncnc2c1ncn2[C@@H]1O[C@H](CO)[C@@H](O)[C@@H]1O` [VIDARABINE], the MIC in the assay filed under Oryctolagus cuniculus [1] is 20 µg/mL (≈ 74.8 µM); in the assay filed under Oryctolagus cuniculus [4], 20 µg/mL (≈ 74.8 µM); in the assay filed under Oryctolagus cuniculus [6], 7 µg/mL (≈ 26.2 µM); in the assay filed under Oryctolagus cuniculus [7], 7 µg/mL (≈ 26.2 µM); in the assay filed under Oryctolagus cuniculus [8], 2 µg/mL (≈ 7.48 µM); in the assay with Vero [10], 70 µg/mL (≈ 262 µM). Besides, the MIC in the assay filed under Oryctolagus cuniculus [11] was 10 µg/mL (≈ 37.4 µM); with HeLa [12] it was 20 µg/mL (≈ 74.8 µM); in the assay filed under Oryctolagus cuniculus [14], 20 µg/mL (≈ 74.8 µM); in the assay filed under Homo sapiens [15], 7 µg/mL (≈ 26.2 µM); in the assay filed under Oryctolagus cuniculus [16] it was 20 µg/mL (≈ 74.8 µM); in the assay filed under Oryctolagus cuniculus [17], 7 µg/mL (≈ 26.2 µM). In the assay filed under Oryctolagus cuniculus [19], the MIC turned out to be 20 µg/mL (≈ 74.8 µM). The IC50 in the assay filed under Homo sapiens [2] was 25.9 µg/mL (≈ 96.9 µM); with FM3A it was 21.1 µg/mL (≈ 79 µM); in [13], 16.7 µg/mL (≈ 62.5 µM); with L1210, 21 µg/mL (≈ 78.6 µM). The MCC in the assay listed under Homo sapiens [3] is greater than 400 µg/mL; in the assay listed under Oryctolagus cuniculus [5], greater than 100 µg/mL; in the assay with Vero [9] it was no less than 400 µg/mL; in the assay on HeLa [18], greater than 200 µg/mL.
